SR-BI uptake up: activators of SR-BI mediated DiI-HDL uptake, primary screen, ldlA[mSR-BI] CHO cells, DiI fluorescence | 3 h; 100 = double the neutral-control signal | activation, % at 12.5 µM | actives 0.096% (n = 320,000) | AID 504775, 2011;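 active means mean replicate activation of at least 60% and every replicate at or above 60%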
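system = CHO ldlA[mSR-BI] cells, LDL receptor-null, SR-BI overexpressing | medium = Ham's F12 with 0.5% BSA, HEPES 25 mM, pH 7.4 | probe or stimulus = DiI-HDL 10 µg/mL | compound dosing = single-point compound dose | incubation = compound exposure 3 h, 37 °C | technique = DiI fluorescence, bottom read | read-out = cell-associated DiI fluorescence as measure of HDL uptake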
PKA-R2B activ: activators of PKA-R2B holoenzyme, primary screen, biochemical, fluorescence polarization, Cy5-IP20, human; PKA-R2B holoenzyme dissociation; R2B truncated from residue 108, S112A mutant; 0% DMSO only, 100% 113 µM cGMP; AID 504700, 2011; actives 0.079% (n = 340,000); cAMP-dependent protein kinase catalytic subunit beta (Homo sapiens) + cAMP-dependent …; activation, % at 11.4 µM;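 active means activation above a cutoff set at the mean over all compounds plus 3 SD, cut at about 18% in these data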;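 further: higher means more holoenzyme dissociation and a rise in polarization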
Vif imaging: HIV Vif self-association inhibitors, primary screen, imaging, HEK293T, single point; actives 0.35% (n = 340,000); HEK293T cells, Vif self-association by quenched fluorescence, 24 h; inhibition, % at 7.49 µM; AID 602346, 2012; in the data active means inhibition above about 50%, passing the limit was not always enough
PKA-R1A activ: activators of PKA-R1A holoenzyme, primary screen, biochemical, fluorescence polarization, Cy5-IP20, bovine R1A, mouse PKAc | cAMP-dependent protein kinase type I-alpha regulatory subunit (Bos taurus) + … | PKA-R1A dissociation; scaled: DMSO 0%, 113 µM cGMP 100% | activation, % at 11.4 µM | actives 0.083% (n = 340,000) | AID 504707, 2011;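 active means percent activation above the mean of all tested compounds plus 3 SD, cut at about 19% in these data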;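 further: higher means more PKAc released from R1A so a rise in polarization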
SR-BI HDL uptake: inhibitors of SR-BI mediated HDL lipid uptake, primary screen, ldlA[mSR-BI] cells, fluorescence, single point; Scavenger receptor class B member 1 (Mus musculus), Q61009; ldlA[mSR-BI] CHO cells, DiI-HDL uptake fluorescence, 3 h; inhibition, % at 12.5 µM; actives 0.96% (n = 320,000);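 active means mean replicate inhibition of at least 70% and a set share of replicates each scoring 70 or more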
Target sequence (Q61009 whole entry, looked up): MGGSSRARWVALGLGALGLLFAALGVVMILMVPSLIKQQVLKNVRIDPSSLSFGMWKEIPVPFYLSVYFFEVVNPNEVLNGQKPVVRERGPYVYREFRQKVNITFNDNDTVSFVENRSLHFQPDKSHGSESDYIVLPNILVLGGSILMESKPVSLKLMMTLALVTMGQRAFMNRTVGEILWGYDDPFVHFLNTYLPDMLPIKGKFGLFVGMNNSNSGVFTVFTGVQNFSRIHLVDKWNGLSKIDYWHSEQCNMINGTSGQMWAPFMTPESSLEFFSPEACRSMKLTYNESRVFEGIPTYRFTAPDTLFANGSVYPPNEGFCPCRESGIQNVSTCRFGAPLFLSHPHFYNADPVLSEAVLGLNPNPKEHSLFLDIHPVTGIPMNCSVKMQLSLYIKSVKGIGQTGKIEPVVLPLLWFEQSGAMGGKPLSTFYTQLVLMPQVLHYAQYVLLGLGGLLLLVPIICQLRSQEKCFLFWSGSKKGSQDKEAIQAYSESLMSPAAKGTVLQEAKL
R1A FP artifact: FP signal interference without PKA proteins, confirmation, artefact control for PKA-R1A activator project, biochemical, fluorescence polarization, triplicate; shares compounds with PKA-R1A activ; Cy5-IP20 peptide alone, fluorescence polarization artifact counterscreen; activation, % at 11.4 µM; actives 7% (n = 280);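 active means mean activation over triplicate runs exceeds the adjusted cutoff derived for the parent primary screen, cut at about 19% in these data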;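 further: no PKA protein present so any polarization rise reflects compound interference; higher means stronger polarization artifact and likely false positive in parent screen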
PKA-R1A act conf: activators of PKA-R1A holoenzyme, confirmation, biochemical, fluorescence polarization, Cy5-IP20, triplicate; actives 9% (n = 280); AID 504800, 2011; PKA-R1A holoenzyme dissociation; activation, % at 11.4 µM; shares compounds with PKA-R1A activ;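 active means mean activation over replicate wells exceeds the adjusted hit threshold taken from the earlier primary screen, cut at about 20% in these data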
Hits are given with their value; 0 = inactive; - = not tested or not shown. Shown are actives, neighbours in structure and some others; about 1.4% of the full set was active somewhere.

SMILES	SR-BI uptake up	PKA-R2B activ	Vif imaging	PKA-R1A activ	SR-BI HDL uptake	R1A FP artifact	PKA-R1A act conf
COc1ccc2c(c1OC)C(=O)OC2Nc1ncccc1C (centres undefined)	0	0	0	19	0	0	0
Cc1ccc(S(=O)(=O)NC(CCC(N)=O)C(=O)NCc2ccc3c(c2)OCO3)c(C)c1 (centres undefined)	0	0	0	0	0	-	-
COc1ccccc1NC(=O)NCc1ccco1	0	0	0	0	0	-	-
COc1ncnc2c1oc1nc(CC(C)C)c3c(c12)CC(C)(C)OC3	0	0	0	19.8	0	0	0
Cc1c(Br)cc(C(=O)NC2CCCCC2)c(C)c1C	0	0	0	23.0	0	0	0
COC(=O)c1cc(OC)c(OC)cc1NC(=O)Nc1ccccc1OC	0	0	0	0	0	-	-
COc1ccccc1N1CCN(S(=O)(=O)CCNC(=O)c2cccc(F)c2)CC1	0	0	-	0	0	-	-
CCCC(=O)Nc1nc(-c2ccc3c(c2)CCN3S(C)(=O)=O)cs1	0	0	0	0	0	-	-

Screening data deposited in PubChem by several laboratories.
